Only some compounds are listed: those with a hit (about 1.9% of all), similar ones and a draw of the others.
Fh CTSL1 inh: Fasciola hepatica cathepsin L1 inhibitors, primary screen, counter-screen for PFM18AAP inhibitor project, biochemical, QFRET, fluorogenic peptide substrate; inhibition, % at 5.96 µM; 0.49% of 300,000 active; AID 1906, 2009; recombinant F. hepatica cathepsin L1, Z-Leu-Arg-MCA fluorescence;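 active means inhibition above the mean of all tested compounds plus 3 SD, set per screening campaign, cut at about 17% in these data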;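 further: 0% = plate median of test compound wells and 100% = 1 µM Z-Phe-Ala-diazomethylketone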
VIM-2 inhibitor: VIM-2 metallo-beta-lactamase inhibitors, primary screen, biochemical, epi-absorbance readout, Pseudomonas aeruginosa enzyme; inhibition, % at 5.6 µM; purified VIM-2, nitrocefin hydrolysis, epi-absorbance fluorescence; 0.89% of 290,000 active;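 active means inhibition above the mean of all tested compounds plus 3 SD, cutoff set per screening run, cut at about 7.5% in these data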;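 further: red hydrolysis product quenches plate fluorescence so inhibitors raise well fluorescence; 0% = enzyme with DMSO and 100% = DMSO without enzyme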
IMP-1 inhibitor: IMP-1 metallo-beta-lactamase inhibitors, primary screen, biochemical, epi-absorbance readout, Pseudomonas aeruginosa enzyme | metallo-beta-lactamase IMP-1 (Pseudomonas aeruginosa) | purified IMP-1, nitrocefin hydrolysis, epi-absorbance fluorescence | inhibition, % at 5.6 µM | 0.45% of 290,000 active | AID 1556, 2009;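 active means inhibition above the mean plus 3 SD of all compounds in the same screening run, cut at about 4.5% in these data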;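 further: 0% = IMP-1 with DMSO and 100% = DMSO wells lacking enzyme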
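Assay system: purified recombinant IMP-1 beta-lactamase. Input: IMP-1 0.2 nM before substrate addition. Buffer or medium: Zinc- and detergent-supplemented HEPES buffer, pH 7.1. Schedule: 25 °C, 15 min preincubation, 25 min reaction. Signal: Epi-absorbance fluorescence, 480 nm excitation, 530 nm emission. Evaluation: percent inhibition from optical density relative to buffer-blank wells.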
UBC9 SUMO inh: inhibitors of in vitro SUMOylation cascade, primary screen, biochemical, HTRF, uHTS; SUMO-conjugating enzyme UBC9 (Homo sapiens), P63279; HTRF SUMOylation assay, SAE1/SAE2 + UBC9; inhibition, % at 35 µM; 0.36% of 290,000 active; in the data active means inhibition above about 50%, passing the limit was not always enough
Target sequence (P63279 whole entry, looked up): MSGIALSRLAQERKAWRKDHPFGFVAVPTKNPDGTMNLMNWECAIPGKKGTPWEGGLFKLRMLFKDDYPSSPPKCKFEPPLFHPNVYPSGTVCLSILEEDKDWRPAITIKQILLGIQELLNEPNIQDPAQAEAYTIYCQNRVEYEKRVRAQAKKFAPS
pCIP destab: p/CIP-EGFP fusion destabilizers, primary screen, fluorescence, F442A cells | Q05BA5 | 16 h | decrease of EGFP signal, % at 10 µM | 0.01% of 290,000 active;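 active means EGFP signal decrease of at least 30% at 10 µM or well 3 SD below plate mean, unless failing retest; inactive means the rest, including hits failing retest or dose response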
T cell modulator: modulators of CD8 T cell-vesicle binding, primary screen, mouse 2C CD8+ T cells, flow cytometry; response (vesicle binding), % at 7 µM; 0.068% of 330,000 active; 2C CD8+ T cell-vesicle binding; active compounds read low; AID 2052, 2009;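 active means response, share of CD8 T cells binding vesicles, and their 90th percentile fluorescence all below set limits, cut at about 80% in these data, passing the limit was not always enough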;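 further: values below 100% mean blocked vesicle binding to the CD8+ T cells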
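incubation = binding step 1.5 h, 37 °C, antibody labelling 20 min, ice | test system = 2C mouse CD8+ T cells | read-out basis = percent CD8+ FL2 mean versus row control | controls = Peptide-free naked vesicles (low) and QL9 vesicles with 0.7% DMSO vehicle (high) | detection = flow cytometry of vesicle-bound cells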
* = called active by the depositor; i = inactive; / = not tested or not shown; ! = not active in a repeat.

SMILES	Fh CTSL1 inh	VIM-2 inhibitor	IMP-1 inhibitor	UBC9 SUMO inh	pCIP destab	T cell modulator
O=C1COc2ccc(C(=O)CSc3nnc(-c4cccs4)n3Cc3ccccc3)cc2N1	-1	9.3*	-3	29	-3	0
O=C1c2ccccc2C(=O)N1CCCCN(C(=O)c1ccc([N+](=O)[O-])cc1)c1ccc(Cl)cc1	2	1	37*	-1	-11	397
COc1ccc2[nH]cc(C(=O)CCl)c2c1	74*	-3	-4	15	-5	144
COc1ccc(-c2cc(CNS(=O)(=O)c3cc(OC)ccc3OC)on2)cc1	-2	0	-2	-2	8	243
O=C1c2ccccc2C(=O)N1CCCCN(C(=O)c1cc([N+](=O)[O-])cc([N+](=O)[O-])c1)c1ccc(Cl)cc1	-2	-2	-2	-4	-6	203
COc1cccc(OCCNc2cc(N3CCCCC3)ccc2[N+](=O)[O-])c1	3	1	47*	7	-3	148
O=C(CSc1n[nH]c(-c2ccccn2)n1)Nc1ccccc1F	-2	9.6*	-4	-25	-9	i
Cc1cc(N2CCCCC2)nc2ccccc12	2	-2	-3	7	6	318
CN1C(=O)N(C)c2ccc(Br)c3cccc1c23	/	11*	1	0	10	156
CCn1c(COc2ccccc2C)nnc1SCC(=O)O	-3	0	-3	-3	8	244
CC(OC(=O)CNC(=O)c1ccc(Cl)c(Cl)c1)C(=O)N1CCOCC1 (stereo not given)	25*	/	/	/	/	304
COc1ccc(-c2cc(CNS(=O)(=O)c3ccc(NC(C)=O)cc3)on2)cc1	-2	-2	-4	-7	-16	0.0*
O=C(Nc1ccc2oc(-c3ccc4ccccc4c3)nc2c1)c1ccc2c(c1)OCCO2	2	-1	-3	55*	-4	683
COc1cc(-c2cc(=O)c3c(O)cc(O)cc3o2)ccc1O	-1	0	-3	15	-17	545
O=C(Oc1ccccc1Cl)c1ccccc1P(=O)(O)O	4	-1	-4	22	-8	633
O=C1N(O)C2(C=CCCC2)/C(=N\O)C12CCCCC2 (stereo not given)	16	10*	1	20	-23	410
N#Cc1nc(COc2ccc(Cl)cc2)oc1N1CCCCCC1	60*	-2	0	6	-9	200
O=C(C(=O)N1CCN(c2ccccc2)CC1)c1cn(CC(=O)N2CCCCCC2)c2ccccc12	1	-2	-2	-2	-12	334
Cc1ccc2c(CN3CCN(Cc4ccccc4)CC3)cc(=O)oc2c1C	0	9.9*	0	-4	1	229
CCOC(=O)c1c(S(=O)(=O)N2CCCCCC2)c(C)n(C)c1C	-6	1	0	5	13	578
COc1ccc(-c2cc(-c3cc(F)ccc3O)[nH]n2)cc1OC	1	-3	5.2*	-2	-7	397
CC(C)c1nnc(NC(=O)c2cccs2)s1	1	-2	-5	1	8	409
Cn1c(=O)c2c(nc(Oc3ccccc3Br)n2C)n(C)c1=O	/	10.0*	-3	-7	-1	188
CCCCn1c(N)c(-c2nc3ccccc3o2)c2c([N+](=O)[O-])nn(C)c(=O)c21	1	-4	-4	8	-35	497
CCN(CC)c1ccc(/C=C/C(=O)C2C(=O)C=C(C)OC2=O)cc1 (stereo not given)	2	7	7.4*	14	-574	270
SMILES	Fh CTSL1 inh	VIM-2 inhibitor	IMP-1 inhibitor	UBC9 SUMO inh	pCIP destab	T cell modulator
CC1CCCCC1NC(=O)COC(=O)CNC(=O)c1cccc(F)c1 (stereo not given)	22*	0	0	12	-1	257
Cn1c(=O)c2c(nc(Oc3ccc4ccccc4c3)n2C)n(C)c1=O	-11	-2	-3	-5	-16	180
CSc1nc(-c2ccco2)nn1C(=O)c1ccccc1	1	-2	-2	5	-15	147
CCOC(=O)c1c(NC(=O)CSc2ncn[nH]2)sc(C(=O)NC)c1C	1	10.0*	-1	-5	1	488
O=C1Cc2ccccc2C(=O)N1CCc1ccccc1	67*	-4	-3	22	-4	174
COc1ccc(OC)c(CCNC(=O)c2cccc(NC(=O)C3=C(C)OCCS3)c2)c1	2	-5	-2	-8	6	495
Cc1ccc(Cl)c2c1=NC(=O)C=2c1[nH]c(=S)[nH]c1O	2	2	6.4*	-14	-2	197
O=C1COc2ccc(C(=O)CSc3nnc(Cc4cccs4)n3-c3ccccc3)cc2N1	-6	2	-1	-9	6	251
CC1=Nc2cccc3cccc(c23)N1C	-4	4	-11	79*	-28	236
COc1ccccc1CC(=O)N1CCC(CCC(=O)NC2CC2)CC1	5	1	0	23	-8	268
CCN1CCc2c(C#N)c(N3CCCCC3)nc(N3CCOCC3)c2C1	18*	2	0	0	-7	109
CCOC(=O)N1CCC(N2Cc3cccc(C(=O)NCc4ccccn4)c3C2=O)CC1	27*	-3	-4	21	-24	596
CCOC(=O)c1c(NC(=O)CN2C(=O)CN(C)C2=O)sc(C)c1C	-1	3	11*	11	0	143
CCc1c(C(=O)NNC(=S)Nc2ccc(S(=O)(=O)Nc3ncccn3)cc2)csc1C	2	-4	-3	16	-4	252
O=C(CCl)NC1CCCc2ccccc21 (stereo not given)	27*	-1	-3	-3	-7	169
O=C(CSc1n[nH]c(-c2ccncc2)n1)Nc1ccccc1Cl	0	/	/	/	/	269
O=C1C(=O)N(Cc2ccccc2)C(=O)N1CCN1C(=O)c2ccccc2C1=O	0	-1	-2	-2	-2	375
CCCCCn1c(N)c(-c2nc3ccccc3s2)c2c([N+](=O)[O-])nn(C)c(=O)c21	-2	0	6.9*	16	10	828
COc1ccc(/C(C)=N/NC(=O)CNC(=O)c2ccco2)cc1	-4	-2	-2	1	-7	168
Clc1ccccc1CSc1nnc([C@@H]2CCCN2)o1	6	0	2	1	-1	290
